Test results: ChEMBL document CHEMBL1157843, “Synthesis and anticonvulsant activity of a new 6-alkoxy-[1,2,4]triazolo[4,3-b]pyridazine” (Eur J Med Chem, 2010)
The source made the active and inactive calls. The rule behind the calls is not given here.

Columns and labels:
Mus musculus [1] = assay: Anticonvulsant in mouse assessed as protection against maximum electric stimulus-induced seizures at 100 mg/kg, ip after 4 hrs; format: functional, organism-based; design: dose 100 mg/kg
How it was run: (§1)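 Phase-I qualitative MES screen following NIH ADD protocol. KunMing mice (18–25 g), three per dose, test agent in polyethylene glycol-400 i.p. at 30, 100 or 300 mg/kg. Protection assessed 0.5 h and 4 h after dosing; scored as animals protected/animals tested.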

Mus musculus [2] = assay: Neurotoxicity against mouse at 100 mg/kg, ip after 0.5 hrs by rotarod ataxia test; format: toxicity, organism-based; design: dose 100 mg/kg, route intraperitoneal; details: in vivo
How it was run: (§2)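 Phase-I rotarod ataxia screen per NIH ADD protocol. KunMing mice (18–25 g), three per dose, test agent in polyethylene glycol-400 i.p. at 30, 100 or 300 mg/kg. Neurological deficit read 30 min and 4 h after dosing; scored as animals showing toxicity/animals tested.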

Mus musculus [3] = assay: Neurotoxicity against mouse at 100 mg/kg, ip after 4 hrs by rotarod ataxia test; format: toxicity, organism-based; design: dose 100 mg/kg, route intraperitoneal; details: in vivo; how it was run: as §2
Mus musculus [4] = assay: Anticonvulsant in ip dosed mouse assessed as protection against maximum electric stimulus-induced seizures; format: functional
How it was run: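 Phase-II quantitation in KunMing mice (18–25 g), vehicle polyethylene glycol-400. Groups of 10 received a range of i.p. doses until at least three points fell within 10–90% MES protection or minimal rotarod neurotoxicity. ED50, TD50 and 95% confidence intervals computed from regression by an NINDS program. PI = TD50/ED50.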

Mus musculus [5] = assay: Anticonvulsant in mouse assessed as protection against maximum electric stimulus-induced seizures at 100 mg/kg, ip after 0.5 hrs; format: functional, organism-based; design: dose 100 mg/kg; how it was run: as §1
[6] = Neurotoxicity against ip dosed mouse by rotarod ataxia test; format: toxicity, organism-based; details: in vivo
Mus musculus [7] = assay: Protective index, ratio of TD50 for ip dosed mouse to ED50 for maximum electric stimulus-induced seizure in ip dosed mouse; format: functional
Mus musculus [8] = assay: Anticonvulsant in mouse assessed as protection against maximum electric stimulus-induced seizures at 30 mg/kg, ip after 4 hrs; format: functional, organism-based; design: dose 30 mg/kg; how it was run: as §1
Mus musculus [9] = assay: Neurotoxicity against mouse at 30 mg/kg, ip after 0.5 hrs by rotarod ataxia test; format: toxicity, organism-based; design: dose 30 mg/kg, route intraperitoneal; details: in vivo; how it was run: as §2
Mus musculus [10] = assay: Neurotoxicity against mouse at 30 mg/kg, ip after 4 hrs by rotarod ataxia test; format: toxicity, organism-based; design: dose 30 mg/kg, route intraperitoneal; details: in vivo; how it was run: as §2
Mus musculus [11] = species: Mus musculus; assay: Sedative-hypnotic activity in mouse assessed as reduction in righting reflex; format: organism-based; details: in vivo
How it was run: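 Phase-III work in KunMing mice: behaviour observed at intervals up to 24 h after i.p. TD50, 2TD50 and 4TD50 doses. […] Ratio taken as HD50 divided by i.p. MES ED50.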

Mus musculus [12] = assay: Anticonvulsant activity in mouse assessed as inhibition of PTZ-induced clonic seizure at 50 mg/kg, ip administered 30 mins prior to PTZ challenge measured after 0.5 hrs; format: functional; details: route intraperitoneal
How it was run: (§3)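 KunMing mice, 18–25 g, groups of 10; test agent in polyethylene glycol-400 given i.p. 30 min before convulsant. PTZ 85 mg/kg s.c., 3-MP 40 mg/kg s.c., isoniazid 250 mg/kg i.p.; doses chosen to induce seizures in at least 97% of animals. Individual cages, 30 min observation; clonic seizures, tonic seizures and lethality recorded.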

Mus musculus [13] = assay: Anticonvulsant activity in mouse assessed as inhibition of PTZ-induced tonic seizure at 50 mg/kg, ip administered 30 mins prior to PTZ challenge measured after 0.5 hrs; format: functional; details: route intraperitoneal; how it was run: as §3
Mus musculus [14] = assay: Anticonvulsant activity in mouse assessed as reduction of PTZ-induced lethality at 50 mg/kg, ip administered 30 mins prior to PTZ challenge measured after 0.5 hrs; format: functional; design: scale not given: the % may be the effect or the level left; details: route intraperitoneal
Mus musculus [15] = assay: Anticonvulsant activity in mouse assessed as inhibition of isoniazid-induced clonic seizure at 50 mg/kg, ip administered 30 mins prior to isoniazid challenge measured after 0.5 hrs; format: functional; details: route intraperitoneal; how it was run: as §3
Mus musculus [16] = assay: Anticonvulsant activity in mouse assessed as inhibition of isoniazid-induced tonic seizure at 50 mg/kg, ip administered 30 mins prior to isoniazid challenge measured after 0.5 hrs; format: functional; details: route intraperitoneal; how it was run: as §3
Mus musculus [17] = assay: Anticonvulsant activity in mouse assessed as reduction of isoniazid-induced lethality at 50 mg/kg, ip administered 30 mins prior to isoniazid challenge measured after 0.5 hrs; format: functional; design: scale not given: the % may be the effect or the level left; details: route intraperitoneal
Mus musculus [18] = assay: Anticonvulsant activity in mouse assessed as inhibition of 3-mercaptopropionic acid-induced clonic seizure at 50 mg/kg, ip administered 30 mins prior to 3-mercaptopropionic acid challenge measured after 0.5 hrs; format: functional; details: route intraperitoneal; how it was run: as §3
Mus musculus [19] = assay: Anticonvulsant activity in mouse assessed as inhibition of 3-mercaptopropionic acid-induced tonic seizure at 50 mg/kg, ip administered 30 mins prior to 3-mercaptopropionic acid challenge measured after 0.5 hrs; format: functional; details: route intraperitoneal; how it was run: as §3
Mus musculus [20] = assay: Anticonvulsant activity in mouse assessed as reduction of 3-mercaptopropionic acid-induced lethality at 50 mg/kg, ip administered 30 mins prior to 3-mercaptopropionic acid challenge measured after 0.5 hrs; format: functional; design: scale not given: the % may be the effect or the level left; details: route intraperitoneal
Mus musculus [21] = assay: Anticonvulsant activity in mouse assessed as inhibition of thiosemicarbazide-induced clonic seizure at 50 mg/kg, ip administered 30 mins prior to thiosemicarbazide challenge measured after 2.5 hrs; format: functional; details: route intraperitoneal
How it was run: (§4)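 KunMing mice (18–25 g), groups of 10, pretreated i.p. with test agent in polyethylene glycol-400 30 min before thiosemicarbazide 50 mg/kg i.p. Animals kept in individual cages and watched for 2 h 30 min, noting clonic seizures, tonic seizures and lethality.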

Mus musculus [22] = assay: Anticonvulsant activity in mouse assessed as inhibition of thiosemicarbazide-induced tonic seizure at 50 mg/kg, ip administered 30 mins prior to thiosemicarbazide challenge measured after 2.5 hrs; format: functional; details: route intraperitoneal; how it was run: as §4
Mus musculus [23] = assay: Anticonvulsant activity in mouse assessed as reduction of thiosemicarbazide-induced lethality at 50 mg/kg, ip administered 30 mins prior to thiosemicarbazide challenge measured after 2.5 hrs; format: functional; design: scale not given: the % may be the effect or the level left; details: route intraperitoneal
Mus musculus [24] = assay: Anticonvulsant in mouse assessed as protection against maximum electric stimulus-induced seizures at 30 mg/kg, ip after 0.5 hrs; format: functional, organism-based; design: dose 30 mg/kg; how it was run: as §1
Mus musculus [25] = species: Mus musculus; assay: Ratio of HD50 for hypnotic activity to EC50 for inhibition of maximum electric stimulus-induced seizure in mouse; format: functional
Mus musculus [26] = assay: Anticonvulsant in po dosed mouse assessed as protection against maximum electric stimulus-induced seizures; format: functional
How it was run: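 Oral version of the phase-II protocol in KunMing mice (18–25 g). Groups of 10 dosed p.o. over a range giving at least three points between 10–90% MES protection or rotarod minimal neurotoxicity. Testing at 2 h time to peak effect. ED50 and TD50 with 95% confidence intervals from regression. PI = TD50/ED50.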

Mus musculus [27] = assay: Protective index, ratio of TD50 for po dosed mouse to ED50 for maximum electric stimulus-induced seizure in po dosed mouse; format: functional
[28] = Neurotoxicity against po dosed mouse by rotarod ataxia test; format: toxicity, organism-based; details: in vivo

Structure (SMILES)	Activity (Mus musculus [1])	Activity (Mus musculus [2])	Activity (Mus musculus [3])	ED50 (Mus musculus [4]) [mg/kg]	TD50 [6] [mg/kg]	PI (Mus musculus [7])	Activity (Mus musculus [9])	Activity (Mus musculus [10])	other results
Cc1ccc(Oc2ccc3nncn3n2)cc1	inactive	Non-toxic	Non-toxic	> 100	–	–	–	–	–
CCC1(c2ccccc2)C(=O)NC(=O)NC1=O [PHENOBARBITAL]	–	–	–	21.8	–	–	–	–	–
Clc1ccccc1Oc1ccc2nncn2n1	inactive	Non-toxic	Non-toxic	47.3	190	4	–	–	Activity (Mus musculus [5]): Active
CCCCCCOc1ccc2nncn2n1	–	–	–	32.9	60.8	1.8	Toxic	Non-toxic	Activity (Mus musculus [8]): inactive
COc1ccc(Oc2ccc3nncn3n2)cc1	inactive	Non-toxic	Non-toxic	> 100	–	–	–	–	–
CCCCCCCCOc1ccc2nncn2n1	–	Toxic	Non-toxic	> 100	–	–	–	–	Activity (Mus musculus [8]): inactive
NC(=O)N1c2ccccc2C=Cc2ccccc21 [CARBAMAZEPINE]	–	–	–	8.8	–	–	–	–	HD50 (Mus musculus [11]): 172 mg/kg; inhibition in vivo at 50 mg/kg (Mus musculus [12]): 100%; inhibition in vivo at 50 mg/kg (Mus musculus [13]): 0%; Activity (Mus musculus [14]): 0%; inhibition in vivo at 50 mg/kg (Mus musculus [15]): 40%; inhibition in vivo at 50 mg/kg (Mus musculus [16]): 0%; Activity (Mus musculus [17]): 0%; inhibition in vivo at 50 mg/kg (Mus musculus [18]): 80%; inhibition in vivo at 50 mg/kg (Mus musculus [19]): 0%; Activity (Mus musculus [20]): 10%; inhibition in vivo at 50 mg/kg (Mus musculus [21]): 90%; inhibition in vivo at 50 mg/kg (Mus musculus [22]): 0%; Activity (Mus musculus [23]): 0%
CCCCCCCCCCOc1ccc2nncn2n1	inactive	Toxic	Non-toxic	> 100	–	–	–	–	–
Clc1cccc(Oc2ccc3nncn3n2)c1	–	–	–	39.4	228	5.8	Non-toxic	Non-toxic	–
O=c1ccc(Oc2ccccc2)n[nH]1	inactive	–	Non-toxic	110	274	2.5	–	–	–
Cc1ccccc1Oc1ccc2nncn2n1	inactive	Non-toxic	Non-toxic	54.8	220	4.01	–	–	Activity (Mus musculus [5]): Active
Brc1ccc(Oc2ccc3nncn3n2)cc1	inactive	Non-toxic	Non-toxic	49.1	329	6.7	–	–	Activity (Mus musculus [5]): Active
CCCCCCCCCOc1ccc2nncn2n1	inactive	Toxic	Non-toxic	> 100	–	–	–	–	–
CCCCOc1ccc2nncn2n1	inactive	Toxic	Non-toxic	> 100	–	–	–	–	–
Clc1ccc(Oc2ccc3nncn3n2)c(Cl)c1	–	–	–	17.3	380	22	Non-toxic	Non-toxic	Activity (Mus musculus [24]): Active; HD50 (Mus musculus [11]): 746.6 mg/kg; Ratio (Mus musculus [25]): 43.2; inhibition in vivo at 50 mg/kg (Mus musculus [12]): 100%; inhibition in vivo at 50 mg/kg (Mus musculus [13]): 10%; Activity (Mus musculus [14]): 0%; inhibition in vivo at 50 mg/kg (Mus musculus [15]): 90%; inhibition in vivo at 50 mg/kg (Mus musculus [16]): 0%; Activity (Mus musculus [17]): 0%; inhibition in vivo at 50 mg/kg (Mus musculus [18]): 80%; inhibition in vivo at 50 mg/kg (Mus musculus [19]): 0%; Activity (Mus musculus [20]): 40%; inhibition in vivo at 50 mg/kg (Mus musculus [21]): 90%; inhibition in vivo at 50 mg/kg (Mus musculus [22]): 0%; Activity (Mus musculus [23]): 40%; ED50 (Mus musculus [26]): 45.6 mg/kg; PI (Mus musculus [27]): 12; TD50 [28]: 546 mg/kg
COc1ccccc1Oc1ccc2nncn2n1	inactive	Non-toxic	Non-toxic	> 100	–	–	–	–	–
Cc1cccc(Oc2ccc3nncn3n2)c1	inactive	Non-toxic	Non-toxic	> 100	–	–	–	–	–
Clc1ccc(Oc2ccc3nncn3n2)cc1	–	–	–	36.7	394	10.7	Non-toxic	Non-toxic	–
CCCCCCCOc1ccc2nncn2n1	–	–	–	42.4	73	1.7	Toxic	Non-toxic	Activity (Mus musculus [8]): inactive
Fc1ccc(Oc2ccc3nncn3n2)cc1	–	–	–	38	317	8.3	Non-toxic	Non-toxic	Activity (Mus musculus [8]): inactive
CCCCCOc1ccc2nncn2n1	–	–	–	39.4	70.4	1.79	Toxic	Non-toxic	Activity (Mus musculus [8]): inactive
